# Entries after “also recorded” stand apart in the source; their conditions may differ. Like-named read-outs stand apart in the source and are kept apart here. Marks after values point to notes of the source that are not given here.
# How the values were obtained:
# [1] = tested on: Salmonella typhimurium TA989; assay: Ames genotoxicity test, TA989; assay type: cell-based
# [2] = tested on: Salmonella typhimurium TA100; assay: Ames genotoxicity test, TA100; assay type: cell-based
# [3] = Metabolic stability in human and animal liver microsomes, stated across species; assay type: in vitro ADME, dog, rat, mouse
# [4] = tested on: rat intraluminal suture stroke model; conditions: cited from earlier work
# [5] = tested on: P-glycoprotein (PgP); assay: P-glycoprotein; assay type: cell-based, rat; conditions: 50 μM
# How it was run: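 H4IIE cells were exposed to the test compound at a single concentration (50 μM), with and without the PgP inhibitor cyclosporin A. Toxicity was measured by MTT assay and expressed as % control for each condition. The % difference was taken as the PgP interaction measure. The compound came from a DMSO stock, with a DMSO control, in a blinded contract CeeTox study.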
# [6] = tested on: HT22 cells; assay: Oxidative glutamate toxicity; assay type: cell-based
# How it was run: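 HT22 cells (DMEM, 10% FCS) were given the test compound, then 5 mM glutamate 30 min later to deplete GSH. Cell survival was measured 24 h after glutamate. Experiments were repeated at least three times in triplicate, shown as mean ± SD, and analysed by ANOVA with Bonferroni's test (P<0.05).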
# [7] = rat, microsomes
# [8] = human, microsomes
# [9] = tested on: HT22 cells; assay: HT22 cell ATP content in the in vitro ischemia assay; assay type: cell-based; conditions: 20 μM IAA; highest dose tested (10 μM)
# [10] = tested on: HT22 hippocampal neurons; assay: In vitro ischemia assay; assay type: cell-based
# How it was run: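 HT22 cells were grown in DMEM with 10% FCS and seeded at 5×10^3 cells/well. Next day they were switched to DMEM with 7.5% DFCS and given 20 μM iodoacetic acid ± test compound for 2 h, then fresh IAA-free medium with compound for 20 h. MTT (5 μg/ml) ran 4 h at 37°C, was solubilised in 50% DMF/20% SDS pH 4.7, and A570 was read next day. Runs were done ≥3 times in triplicate; ANOVA/Bonferroni.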
# [11] = tested on: free radical-induced peroxidation; conditions: in vitro; cited from earlier work
# [12] = tested on: H4IIE rat hepatoma cell line; assay: CeeTox analysis, cellular toxicity panel; assay type: cell-based
# [13] = tested on: HT22 hippocampal cells; assay: HT22 neuroprotection, IAA or oxidative glutamate toxicity assays stated together; assay type: cell-based; conditions: read-out: EC50, neuroprotection, either IAA or oxidative glutamate toxicity assay
# [14] = rat, in vivo; cited from earlier work
# [15] = microsomes
# [16] = dog, microsomes
# [17] = oxidative glutamate toxicity assay
compound,measurement,setting,value
"Nc1ccc2cc3ccccc3cc2c1 [2-aminoanthracene, reference compound]",Mean no. of positive wells,"[1]; TA989+S9, positive control",48.00
same,Mean no. of positive wells,"[1]; TA989−S9, positive control",36.00
same,Mean no. of positive wells,"[2]; TA100+S9, positive control",48.00
same,Mean no. of positive wells,"[2]; TA100−S9, positive control",48.00
"C[C@]12CC[C@H]3[C@@H](CCC4=CC(=O)CC[C@@]43C)[C@@H]1CC[C@@H]2O [testosterone, reference compound]",half-life,[3]; human,10 to 32 min
Stilbazulenyl nitrone [STAZN],effect on behavior,[4],improved behavior measured up to 30 days following ischemia
same,effect on infarct volume,[4],reduced infarct volume in a dose- and time-dependent manner
same,"neuroprotective doses, times lower than NXY-059",[4],300–600 times
same,interaction with PgP transporters,[5],low-level interaction
same,% Control (compound + CSA),"[5]; MTT, H4IIE cells, with cyclosporin A",83.4%
same,% Control (compound),"[5]; MTT, H4IIE cells, without CSA",100.3%
same,% Difference,[5]; without vs with CSA,16.9%
same,concentration at which significance was first achieved,"[6]; 5 mM glutamate, HT22 cells",5 µM
same,increase in survival,[6]; [17],416%
same,"maximal level of protection, of total cell survival",[6]; [17],~52%
same,half-life,[3],60 to 78 min
same,Half-life t1/2,[7],> 60 min
same,"Half-life t1/2, calculated value in parentheses",[7],95 min
same,Percent remaining of initial compound,[7]; 10 min,82.4%
same,Percent remaining of initial compound,[7]; 20 min,76.6%
same,Percent remaining of initial compound,[7]; 0.5 h,80.3%
same,drug metabolized,[7]; 0.5 h,20%
same,Percent remaining of initial compound,[7]; 1 h,122 ^d %
same,Half-life t1/2,[8],78 min
same,Percent remaining of initial compound,[8]; 10 min,57.7%
same,Percent remaining of initial compound,[8]; 20 min,39.7%
same,Percent remaining of initial compound,[8]; 0.5 h,46.9%
same,Percent remaining of initial compound,[8]; 1 h,49.1%
same,drug metabolized,[8]; 1 h,approximately 50%
same,Mean no. of positive wells,"[1]; TA989+S9, .001963 mg/ml",2.33
same,Mean no. of positive wells,"[1]; TA989+S9, .003906 mg/ml",1.33
same,Mean no. of positive wells,"[1]; TA989+S9, .007813 mg/ml",5.00
same,Mean no. of positive wells,"[1]; TA989+S9, .015625 mg/ml",3.00
same,Mean no. of positive wells,"[1]; TA989+S9, .03125 mg/ml",4.00
same,Mean no. of positive wells,"[1]; TA989+S9, .0625 mg/ml",2.33
same,mutagenicity (Ames test outcome),"[1]; TA989, with or without S9, up to 0.0625 mg/ml (0.106 mM)",lack of mutagenicity; also recorded: not mutagenic
same,Mean no. of positive wells,"[1]; TA989−S9, .001963 mg/ml",1.33
same,Mean no. of positive wells,"[1]; TA989−S9, .003906 mg/ml",1.33
same,Mean no. of positive wells,"[1]; TA989−S9, .007813 mg/ml",0.33
same,Mean no. of positive wells,"[1]; TA989−S9, .015625 mg/ml",0.67
same,Mean no. of positive wells,"[1]; TA989−S9, .03125 mg/ml",0.00
same,Mean no. of positive wells,"[1]; TA989−S9, .0625 mg/ml",0.67
same,effect on IAA-induced ATP loss,[9],significantly attenuate IAA-induced ATP loss
same,increase in survival,[10]; IAA assay,621%
same,"maximal level of protection, of total cell survival",[10]; IAA assay,approximately 60%
same,EC50,"[10]; read-out: EC50, neuroprotection in the IAA assay, estimated, 20 μM IAA, HT22 cells",~1 µM
same,potency relative to NXY-059 at inhibiting free radical-induced peroxidation,[11],300 times
same,decrease in cellular ATP content,"[12]; H4IIE cells, 300 μM",~35%
same,ATP TC50,"[12]; H4IIE cells, 24 h",>300 µM
same,Cell number TC50,"[12]; H4IIE cells, 24 h",>300 µM
same,MTT TC50,"[12]; H4IIE cells, 24 h",>300 µM
same,MemTox TC50,"[12]; H4IIE cells, 24 h",>300 µM
same,Total GSH TC50,"[12]; H4IIE cells, 24 h",>300 µM
same,TC50 for all general toxicity measures,"[12]; H4IIE cells, 24 h, all assays",> 300 µM
same,Membrane lipid peroxidation,"[12]; H4IIE cells, measured as 8-isoprostane",0
same,therapeutic safety window (efficacy/toxicity ratio),"[12]; in vitro, HT22 EC50 vs CeeTox toxicity",60–150 fold
same,Mean no. of positive wells,"[2]; TA100+S9, .001963 mg/ml",7.33
same,Mean no. of positive wells,"[2]; TA100+S9, .003906 mg/ml",6.33
same,Mean no. of positive wells,"[2]; TA100+S9, .007813 mg/ml",6.67
same,Mean no. of positive wells,"[2]; TA100+S9, .015625 mg/ml",6.33
same,Mean no. of positive wells,"[2]; TA100+S9, .03125 mg/ml",10.67
same,Mean no. of positive wells,"[2]; TA100+S9, .0625 mg/ml",8.67
same,mutagenicity (Ames test outcome),"[2]; TA100, with or without S9, up to 0.0625 mg/ml (0.106 mM)",lack of mutagenicity; also recorded: not mutagenic
same,Mean no. of positive wells,"[2]; TA100−S9, .001963 mg/ml",5.00
same,Mean no. of positive wells,"[2]; TA100−S9, .003906 mg/ml",3.67
same,Mean no. of positive wells,"[2]; TA100−S9, .007813 mg/ml",6.33
same,Mean no. of positive wells,"[2]; TA100−S9, .015625 mg/ml",7.33
same,Mean no. of positive wells,"[2]; TA100−S9, .03125 mg/ml",5.00
same,Mean no. of positive wells,"[2]; TA100−S9, .0625 mg/ml",5.67
same,EC50,[13],1 to 5 µM
same,"circulating half-life t1/2, first phase of biexponential decline in blood levels",[14],28 min
same,Half-life t1/2,[15],< 10 min
same,"Half-life t1/2, calculated value in parentheses",[15]; mouse,27 min
same,Percent remaining of initial compound,"[15]; mouse, 10 min",17.2%
same,Percent remaining of initial compound,"[15]; mouse, 20 min",19.8%
same,Percent remaining of initial compound,"[15]; mouse, 0.5 h",10.0%
same,Percent remaining of initial compound,"[15]; mouse, 1 h",13.8%
same,drug metabolized,"[15]; mouse, 1 h",86%
same,Half-life t1/2,[16],71 min
same,Percent remaining of initial compound,[16]; 10 min,56.2%
same,Percent remaining of initial compound,[16]; 20 min,65.5%
same,Percent remaining of initial compound,[16]; 0.5 h,54.5%
same,Percent remaining of initial compound,[16]; 1 h,47.6%
same,drug metabolized,[16]; 1 h,approximately 50%
